Laboratory results published in ChEMBL document CHEMBL1759943, “Design and synthesis of novel enhanced water soluble hydroxyethyl analogs of combretastatin A-4” (Bioorg Med Chem Lett, 2011).
Values after ≈ are worked out from the molar mass of the structure shown. Each block holds one compound with its values, some of them ahead of it.

Legend:
[1] = test system: B16; assay: Antiproliferative activity against mouse B16 cells after 72 hrs by MTT assay; format: functional, cell-based; settings: B16, 72 h
Outline: (§1)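 Murine L1210 lymphoma and B16 melanoma cells in culture were given 72-h continuous exposure to compound, and viability was read by MTT assay. IC50 was taken as the readout.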

[2] = test system: L1210; assay: Antiproliferative activity against mouse L1210 cells after 72 hrs by MTT assay; format: functional, cell-based; settings: L1210, 72 h; outline: as §1
[3] = test system: SK-MEL-28; assay: Cytotoxicity against human SK-MEL-28 cells; format: functional; settings: SK-MEL-28, read-out: pGI50 (converted)
[4] = test system: CCRF-CEM; assay: Cytotoxicity against human CCRF-CEM cells; format: functional
[5] = test system: CAKI-1; assay: Cytotoxicity against human Caki1 cells; format: functional
[6] = test system: HT-29; assay: Cytotoxicity against human HT-29 cells; format: functional
[7] = test system: Mus musculus; assay: Toxicity in DBA2 mouse assessed as change in color and texture of spleen at 75 mg/kg, ip administered once daily on day 1, 5, 9, 13, 17; format: organism-based; set-up: dose 75 mg/kg, route intraperitoneal; settings: in vivo
Outline: (§2)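 Healthy, non-tumor-bearing female DBA2 mice given 75 mg/kg on days 1, 5, 9, 13 and 17. Toxicity was judged at the end of the experiment from body weight change, blood cell counts, and the gross color and texture of the kidneys, liver and spleen.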

[8] = test system: MDA-MB-435; assay: Ratio of EC50 for disruption of interphase microtubule organization in rat A10 cells to IC50 for human MDA-MB-435 cells; format: functional
[9] = test system: UACC-62; assay: Cytotoxicity against human UACC62 cells; format: functional
[10] = test system: OVCAR-4; assay: Cytotoxicity against human OVCAR4 cells; format: functional
[11] = test system: MDA-MB-231; assay: Cytotoxicity against human MDA-MB-231 cells; format: functional
[12] = test system: NCI-H322M; assay: Cytotoxicity against human NCI-H322M cells; format: functional
[13] = test system: SW-620; assay: Cytotoxicity against human SW620 cells; format: functional
[14] = test system: BT-549; assay: Cytotoxicity against human BT549 cells; format: functional
[15] = test system: SK-OV-3; assay: Cytotoxicity against human SKOV3 cells; format: functional
[16] = test system: RPMI-8226; assay: Cytotoxicity against human RPMI8226 cells; format: functional
[17] = test system: ACHN; assay: Cytotoxicity against human ACHN cells; format: functional
[18] = test system: UACC-257; assay: Cytotoxicity against human UACC257 cells; format: functional; settings: UACC-257, read-out: pGI50 (converted)
[19] = test system: SF-268; assay: Cytotoxicity against human SF268 cells; format: functional
[20] = test system: NCI-H460; assay: Cytotoxicity against human NCI-H460 cells; format: functional
[21] = test system: SN12C; assay: Cytotoxicity against human SN12C cells; format: functional
[22] = test system: MDA-MB-435; assay: Cytotoxicity against human MDA-MB-435 cells; format: functional, cell-based
[23] = test system: DU-145; assay: Cytotoxicity against human DU145 cells; format: functional
[24] = test system: UO-31; assay: Cytotoxicity against human UO31 cells; format: functional
[25] = test system: HOP-92; assay: Cytotoxicity against human HOP92 cells; format: functional
[26] = test system: OVCAR-8; assay: Cytotoxicity against human OVCAR8 cells; format: functional
[27] = test system: HCC 2998; assay: Cytotoxicity against human HCC2998 cells; format: functional
[28] = test system: PC-3; assay: Cytotoxicity against human PC3 cells; format: functional
[29] = test system: NCI-H23; assay: Cytotoxicity against human NCI-H23 cells; format: functional
[30] = test system: NCI/ADR-RES; assay: Cytotoxicity against human NCI/ADR-RES cells; format: functional
[31] = test system: NCI-H226; assay: Cytotoxicity against human NCI-H226 cells; format: functional; settings: NCI-H226, read-out: pGI50 (converted)
[32] = test system: OVCAR-3; assay: Cytotoxicity against human OVCAR3 cells; format: functional
[33] = test system: A10; assay: Disruption of microtubule organization in rat A10 cells assessed as loss of interphase microtubules; format: functional, cell-based
[34] = test system: HL-60; assay: Cytotoxicity against human HL60 cells; format: functional
[35] = test system: TK-10; assay: Cytotoxicity against human TK10 cells; format: functional
[36] = test system: KM12; assay: Cytotoxicity against human KM12 cells; format: functional
[37] = test system: HCT-116; assay: Cytotoxicity against human HCT116 cells; format: functional
[38] = test system: Mus musculus; assay: Toxicity in DBA2 mouse assessed as change in body weight at 75 mg/kg, ip administered once daily on day 1, 5, 9, 13, 17; format: organism-based; set-up: dose 75 mg/kg, route intraperitoneal; settings: in vivo; outline: as §2
[39] = test system: IGROV-1; assay: Cytotoxicity against human IGROV1 cells; format: functional
[40] = test system: Mus musculus; assay: Toxicity in DBA2 mouse assessed as change in color and texture of liver at 75 mg/kg, ip administered once daily on day 1, 5, 9, 13, 17; format: organism-based; set-up: dose 75 mg/kg, route intraperitoneal; settings: in vivo; outline: as §2
[41] = test system: OVCAR-5; assay: Cytotoxicity against human OVCAR5 cells; format: functional
[42] = test system: MDA-MB-468; assay: Cytotoxicity against human MDA-MB-468 cells; format: functional
[43] = test system: Mus musculus; assay: Toxicity in DBA2 mouse assessed as change in blood cell count at 75 mg/kg, ip administered once daily on day 1, 5, 9, 13, 17; format: organism-based; set-up: dose 75 mg/kg, route intraperitoneal; settings: in vivo; outline: as §2
[44] = test system: M14; assay: Cytotoxicity against human M14 cells; format: functional
[45] = test system: A498; assay: Cytotoxicity against human A498 cells; format: functional
[46] = test system: COLO 205; assay: Cytotoxicity against human COLO205 cells; format: functional
[47] = Aqueous solubility of the compound after 6 hrs; format: physicochemical
Outline: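 Solubility was measured with a modified filter-plate protocol, assay maximum 500 µM. Each compound had its own standard curve, diluted into 80:20 aqueous buffer:acetonitrile at 5% DMSO (v/v) final. The aqueous sample was mixed 6 h and centrifuged. Supernatant absorbance gave concentration from the standard curve.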

[48] = test system: 786-0; assay: Cytotoxicity against human 786-0 cells; format: functional
[49] = test system: LOX IMVI; assay: Cytotoxicity against human LOXIMVI cells; format: functional
[50] = test system: U-251; assay: Cytotoxicity against human U251 cells; format: functional
[51] = test system: Mus musculus; assay: Toxicity in DBA2 mouse assessed as change in color and texture of kidney at 75 mg/kg, ip administered once daily on day 1, 5, 9, 13, 17; format: organism-based; set-up: dose 75 mg/kg, route intraperitoneal; settings: in vivo; outline: as §2
[52] = test system: HCT-15; assay: Cytotoxicity against human HCT15 cells; format: functional
[53] = test system: HOP-62; assay: Cytotoxicity against human HOP62 cells; format: functional
[54] = test system: SF-295; assay: Cytotoxicity against human SF295 cells; format: functional
[55] = test system: K562; assay: Cytotoxicity against human K562 cells; format: functional
[56] = test system: MCF7; assay: Cytotoxicity against human MCF7 cells; format: functional
[57] = test system: MOLT-4; assay: Cytotoxicity against human MOLT4 cells; format: functional
[58] = test system: SK-MEL-5; assay: Cytotoxicity against human SK-MEL-5 cells; format: functional
[59] = test system: A549; assay: Cytotoxicity against human A549 cells; format: functional
[60] = test system: SK-MEL-2; assay: Cytotoxicity against human SK-MEL-2 cells; format: functional
[61] = test system: L1210; assay: Antitumor activity against mouse L1210 cells xenografted in DBA2 mouse assessed as reduction in tumor volume at 75 mg/kg, ip administered once daily on day 1, 3, 5, 7, 9, 11, 13, 15, 17 measured on day 19 relative to control; format: functional; set-up: scale not given: the % may be the effect or the level left; settings: route intraperitoneal
Outline: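 Female DBA2 mice were inoculated with L1210 leukemia cells on the right flank. Compound was given ip at 75 mg/kg once on each of days 1, 3, 5, 7, 9, 11, 13, 15 and 17 after inoculation, in 100 µL injections; controls got vehicle alone. Tumor volume was compared with vehicle controls on day 19.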

[62] = Cytotoxicity against human Hs 578T cells; format: functional
[63] = Cytotoxicity against human RXF 393NL cells; format: functional
[64] = test system: NCI-H522; assay: Cytotoxicity against human NCI-H522 cells; format: functional
[65] = test system: EKVX; assay: Cytotoxicity against human EKVX cells; format: functional

Compound: COc1cc(/C(=C/c2ccc([N+](=O)[O-])cc2)C(C)O)cc(OC)c1OC (stereo unspecified)
IC50 [1]: > 100 µM | IC50 [2]: > 100 µM

Compound: COc1cc(/C(=C/c2cccc([N+](=O)[O-])c2)C(C)O)cc(OC)c1OC (stereo unspecified)
IC50 [1]: > 100 µM | IC50 [2]: > 100 µM

Compound: COc1ccc(/C=C(/c2cc(OC)c(OC)c(OC)c2)C(C)O)cc1OC (stereo unspecified)
IC50 [1]: > 100 µM | IC50 [2]: 69 µM

Compound: COc1ccc(/C=C(/c2cc(OC)c(OC)c(OC)c2)C(C)O)cc1[N+](=O)[O-] (stereo unspecified)
IC50 [1]: > 100 µM | IC50 [2]: 67.5 µM

Compound: COc1ccc(OC)c(/C=C(/c2cc(OC)c(OC)c(OC)c2)C(C)O)c1 (stereo unspecified)
IC50 [1]: > 100 µM | IC50 [2]: > 100 µM

The next lines start with results.

IC50 [1]: > 100 µM | IC50 [2]: > 100 µM
Compound: COc1cc(/C(=C/c2ccccc2)C(C)O)cc(OC)c1OC (stereo unspecified)

IC50 [1]: > 100 µM | IC50 [2]: 33.5 µM
Compound: COc1cc(/C(=C/c2ccc(C)cc2)C(C)O)cc(OC)c1OC (stereo unspecified)

IC50 [1]: > 100 µM | IC50 [2]: > 100 µM
Compound: COc1cc(/C(=C/c2ccc(Cl)cc2)C(C)O)cc(OC)c1OC (stereo unspecified)

IC50 [1]: > 100 µM | IC50 [2]: > 100 µM
Compound: COc1cc(/C(=C/c2ccc(Br)cc2)C(C)O)cc(OC)c1OC (stereo unspecified)

IC50 [1]: 17.5 µM | IC50 [2]: 3.9 µM
Compound: COc1ccc(/C=C(/c2cc(OC)c(OC)c(OC)c2)C(C)O)cc1 (stereo unspecified)

IC50 [1]: 51.5 µM | IC50 [2]: 18.5 µM
Compound: COc1cc(/C(=C/c2ccc(Cl)c(Cl)c2)C(C)O)cc(OC)c1OC (stereo unspecified)

IC50 [1]: 16.1 µM | EC50 [33]: 21.2 µM | solubility at 6 h [47]: 479 µM (≈ 173 µg/mL) | IC50 [2]: 4.1 µM
Compound: COc1ccc(/C=C(/c2cc(OC)c(OC)c(OC)c2)C(C)O)cc1O (stereo unspecified)
GI50 [3]: > 100 µM | GI50 [4]: 2.45 µM | GI50 [5]: 4.57 µM | GI50 [6]: 4.07 µM | Activity [7]: Non-toxic | Ratio [8]: 24 | GI50 [9]: 0.468 µM | GI50 [10]: 4.27 µM | GI50 [11]: 2.14 µM | GI50 [12]: 3.98 µM | GI50 [13]: 0.363 µM | GI50 [14]: 0.813 µM | GI50 [15]: 1.02 µM | GI50 [16]: 3.47 µM | GI50 [17]: 0.575 µM | GI50 [18]: > 100 µM | GI50 [19]: 1 µM | GI50 [20]: 0.49 µM | GI50 [21]: 6.61 µM | GI50 [22]: 0.2 µM | IC50 [22]: 0.88 µM | GI50 ([22]; read-out: pGI50 (converted)): 0.229 µM | GI50 [23]: 1.45 µM | GI50 [24]: 2.34 µM | GI50 [25]: 0.209 µM | GI50 [26]: 1.32 µM | GI50 [27]: 2.82 µM | GI50 [28]: 0.501 µM | GI50 [29]: 3.72 µM | GI50 [30]: 0.447 µM | GI50 [31]: > 100 µM | GI50 [32]: 0.245 µM | GI50 [34]: 0.479 µM | GI50 [35]: 4.07 µM | GI50 [36]: 0.389 µM | GI50 [37]: 0.479 µM | Activity [38]: Non-toxic | GI50 [39]: 0.851 µM | Activity [40]: Non-toxic | GI50 [41]: 5.62 µM | GI50 [42]: 0.501 µM | Activity [43]: Non-toxic | GI50 [44]: 0.631 µM | GI50 [45]: 0.759 µM | GI50 [46]: 27.5 µM | GI50 [48]: 4.17 µM | GI50 [49]: 0.891 µM | GI50 [50]: 0.575 µM | Activity [51]: Non-toxic | GI50 [52]: 0.617 µM | GI50 [53]: 4.07 µM | GI50 [54]: 1.86 µM | GI50 [55]: 0.55 µM | GI50 [56]: 0.389 µM | GI50 [57]: 4.68 µM | GI50 [58]: 0.417 µM | GI50 [59]: 3.02 µM | GI50 [60]: 0.692 µM | Activity [61]: 50% | GI50 [62]: 0.324 µM | GI50 [63]: 0.324 µM | GI50 [64]: 0.457 µM | GI50 [65]: 5.62 µM

IC50 [1]: 84 µM | IC50 [2]: 51.5 µM
Compound: COc1cc(/C=C(/c2cc(OC)c(OC)c(OC)c2)C(C)O)cc(OC)c1OC (stereo unspecified)
